Source: ChEMBL document CHEMBL5108039, “Piperazine tethered bergenin heterocyclic hybrids: design, synthesis, anticancer activity, and molecular docking studies” (RSC Med Chem, 2022)
Activity calls are given as the source filed them. The calls are words filed in the database; no cut-off is given here.

Key:
HCT-15 = experiment: Cytotoxicity against human HCT-15 cells assessed as cell growth inhibition; assay type: functional, cell-based
Method in brief: (§1)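 Compounds were dissolved in sterile DMSO as 10 mg ml−1 stocks and tested for in vitro growth inhibition of human cancer cell lines. Doxorubicin was the standard drug and DMSO (0.01%) the vehicle control. IC50 values are reported as means.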

CAL-27 [1] = experiment: Cytotoxicity against human CAL-27 cells assessed as cell growth inhibition; assay type: functional, cell-based; method in brief: as §1
SCC-9 [2] = experiment: Cytotoxicity against human SCC-9 cells assessed as cell growth inhibition; assay type: functional, cell-based; method in brief: as §1
A549 = experiment: Cytotoxicity against human A549 cells assessed as cell growth inhibition; assay type: functional, cell-based
Method in brief: (§2)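 Compounds were dissolved in sterile DMSO as 10 mg ml−1 stocks and tested in vitro for cytotoxicity in a cell-line panel, with DMSO (0.01%) as vehicle control and doxorubicin as standard. Mean IC50 values were reported, and the normal lung epithelial cells were tested up to 100 μM.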

[3] = Cytotoxicity against human BEAS-2B cells assessed as cell growth inhibition; assay type: toxicity, cell-based; method in brief: as §2
CAL-27 [4] = experiment: Cell cycle arrest in human CAL-27 cells assessed as accumulation at G0/G1 phase at 0.5 uM incubated for 24 hrs by flow cytometry (reference value: 77.6 %); assay type: functional
CAL-27 [5] = experiment: Cell cycle arrest in human CAL-27 cells assessed as accumulation at S phase at 0.5 uM incubated for 24 hrs by flow cytometry (reference value: 3.6 %); assay type: functional
CAL-27 [6] = experiment: Cell cycle arrest in human CAL-27 cells assessed as accumulation at G2/M phase at 0.5 uM incubated for 24 hrs by flow cytometry (reference value: 11.9 %); assay type: functional
SCC-9 [7] = experiment: Cell cycle arrest in human SCC-9 cells assessed as accumulation at G0/G1 phase at 0.5 uM incubated for 24 hrs by flow cytometry (reference value: 70.8 %); assay type: functional
SCC-9 [8] = experiment: Cell cycle arrest in human SCC-9 cells assessed as accumulation at S phase at 0.5 uM incubated for 24 hrs by flow cytometry (reference value: 14.4 %); assay type: functional
SCC-9 [9] = experiment: Cell cycle arrest in human SCC-9 cells assessed as accumulation at G2/M phase at 0.5 uM incubated for 24 hrs by flow cytometry (reference value: 14.2 %); assay type: functional
CAL-27 [10] = experiment: Induction of apoptosis in human CAL-27 cells assessed as live cells at 0.5 uM incubated for 24 hrs by Annexin V-FITC/PI staining based flow cytometric analysis (reference value: 99.8 %); assay type: functional
Method in brief: (§3)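 CAL27 cells were treated with vehicle, doxorubicin or test compounds at 10–63 μM, and apoptosis was assessed by annexin V–FITC/PI staining with flow cytometry. Cells were scored as live, early apoptotic, late apoptotic or necrotic. The vehicle was DMSO (0.01%).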

CAL-27 [11] = experiment: Induction of apoptosis in human CAL-27 cells assessed as early apoptotic cells at 0.5 uM incubated for 24 hrs by Annexin V-FITC/PI staining based flow cytometric analysis (reference value: 0.1 %); assay type: functional; method in brief: as §3
CAL-27 [12] = experiment: Induction of apoptosis in human CAL-27 cells assessed as late apoptotic cells at 0.5 uM incubated for 24 hrs by Annexin V-FITC/PI staining based flow cytometric analysis (reference value: 0.1 %); assay type: functional; method in brief: as §3
CAL-27 [13] = experiment: Induction of apoptosis in human CAL-27 cells assessed as necrotic cells at 0.5 uM incubated for 24 hrs by Annexin V-FITC/PI staining based flow cytometric analysis (reference value: 0.0 %); assay type: functional; method in brief: as §3
SCC-9 [14] = experiment: Induction of apoptosis in human SCC-9 cells assessed as live cells at 0.5 uM incubated for 24 hrs by Annexin V-FITC/PI staining based flow cytometric analysis (reference value: 95.7 %); assay type: functional
SCC-9 [15] = experiment: Induction of apoptosis in human SCC-9 cells assessed as early apoptotic cells at 0.5 uM incubated for 24 hrs by Annexin V-FITC/PI staining based flow cytometric analysis (reference value: 2.8 %); assay type: functional
SCC-9 [16] = experiment: Induction of apoptosis in human SCC-9 cells assessed as late apoptotic cells at 0.5 uM incubated for 24 hrs by Annexin V-FITC/PI staining based flow cytometric analysis (reference value: 1.4 %); assay type: functional
SCC-9 [17] = experiment: Induction of apoptosis in human SCC-9 cells assessed as necrotic cells at 0.5 uM incubated for 24 hrs by Annexin V-FITC/PI staining based flow cytometric analysis (reference value: 0.1 %); assay type: functional
MCF7 = experiment: Cytotoxicity against human MCF7 cells assessed as cell growth inhibition; assay type: functional, cell-based; method in brief: as §1
CAL-27 [18] = experiment: Cell cycle arrest in human CAL-27 cells assessed as accumulation at G0/G1 phase at 21 uM incubated for 24 hrs by flow cytometry (reference value: 77.6 %); assay type: functional
CAL-27 [19] = experiment: Cell cycle arrest in human CAL-27 cells assessed as accumulation at G0/G1 phase at 42 uM incubated for 24 hrs by flow cytometry (reference value: 77.6 %); assay type: functional
CAL-27 [20] = experiment: Cell cycle arrest in human CAL-27 cells assessed as accumulation at S phase at 21 uM incubated for 24 hrs by flow cytometry (reference value: 3.6 %); assay type: functional
CAL-27 [21] = experiment: Cell cycle arrest in human CAL-27 cells assessed as accumulation at S phase at 42 uM incubated for 24 hrs by flow cytometry (reference value: 3.6 %); assay type: functional
CAL-27 [22] = experiment: Cell cycle arrest in human CAL-27 cells assessed as accumulation at G2/M phase at 21 uM incubated for 24 hrs by flow cytometry (reference value: 11.9 %); assay type: functional
CAL-27 [23] = experiment: Cell cycle arrest in human CAL-27 cells assessed as accumulation at G2/M phase at 42 uM incubated for 24 hrs by flow cytometry (reference value: 11.9 %); assay type: functional
CAL-27 [24] = experiment: Induction of apoptosis in human CAL-27 cells assessed as live cells at 21 uM incubated for 24 hrs by Annexin V-FITC/PI staining based flow cytometric analysis (reference value: 99.8 %); assay type: functional; method in brief: as §3
CAL-27 [25] = experiment: Induction of apoptosis in human CAL-27 cells assessed as early apoptotic cells at 21 uM incubated for 24 hrs by Annexin V-FITC/PI staining based flow cytometric analysis (reference value: 0.1 %); assay type: functional; method in brief: as §3
CAL-27 [26] = experiment: Induction of apoptosis in human CAL-27 cells assessed as late apoptotic cells at 21 uM incubated for 24 hrs by Annexin V-FITC/PI staining based flow cytometric analysis (reference value: 0.1 %); assay type: functional; method in brief: as §3
CAL-27 [27] = experiment: Induction of apoptosis in human CAL-27 cells assessed as necrotic cells at 21 uM incubated for 24 hrs by Annexin V-FITC/PI staining based flow cytometric analysis (reference value: 0.0 %); assay type: functional
CAL-27 [28] = experiment: Induction of apoptosis in human CAL-27 cells assessed as live cells at 42 uM incubated for 24 hrs by Annexin V-FITC/PI staining based flow cytometric analysis (reference value: 99.8 %); assay type: functional; method in brief: as §3
CAL-27 [29] = experiment: Induction of apoptosis in human CAL-27 cells assessed as early apoptotic cells at 42 uM incubated for 24 hrs by Annexin V-FITC/PI staining based flow cytometric analysis (reference value: 0.1 %); assay type: functional; method in brief: as §3
CAL-27 [30] = experiment: Induction of apoptosis in human CAL-27 cells assessed as late apoptotic cells at 42 uM incubated for 24 hrs by Annexin V-FITC/PI staining based flow cytometric analysis (reference value: 0.1 %); assay type: functional; details: in the assay text read “early apoptotic cells” for “late apoptotic cells”; method in brief: as §3
CAL-27 [31] = experiment: Induction of apoptosis in human CAL-27 cells assessed as necrotic cells at 42 uM incubated for 24 hrs by Annexin V-FITC/PI staining based flow cytometric analysis (reference value: 0.0 %); assay type: functional
CAL-27 [32] = experiment: Induction of apoptosis in human CAL-27 cells assessed as downregulation of vimentin gene expression at 21 uM by qRT-PCR analysis; assay type: functional, cell-based
Method in brief: (§4)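 CAL27 cells were treated with test compounds at several concentrations. Relative expression of vimentin, E-cad, Nanog, Oct-4, Bax and BcL-2 was measured by qRT-PCR against vehicle-treated control cells.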

CAL-27 [33] = experiment: Induction of apoptosis in human CAL-27 cells assessed as downregulation of vimentin gene expression at 42 uM by qRT-PCR analysis; assay type: functional, cell-based; method in brief: as §4
CAL-27 [34] = experiment: Induction of apoptosis in human CAL-27 cells assessed as downregulation of Oct-4 gene expression at 21 uM by qRT-PCR analysis; assay type: functional, cell-based; method in brief: as §4
CAL-27 [35] = experiment: Induction of apoptosis in human CAL-27 cells assessed as downregulation of Oct-4 gene expression at 42 uM by qRT-PCR analysis; assay type: functional, cell-based; method in brief: as §4
CAL-27 [36] = experiment: Induction of apoptosis in human CAL-27 cells assessed as downregulation of Nanog gene expression at 21 uM by qRT-PCR analysis; assay type: functional, cell-based; method in brief: as §4
CAL-27 [37] = experiment: Induction of apoptosis in human CAL-27 cells assessed as downregulation of Nanog gene expression at 42 uM by qRT-PCR analysis; assay type: functional, cell-based; method in brief: as §4
CAL-27 [38] = experiment: Induction of apoptosis in human CAL-27 cells assessed as downregulation of BcL-2 gene expression at 21 uM by qRT-PCR analysis; assay type: functional, cell-based; method in brief: as §4
CAL-27 [39] = experiment: Induction of apoptosis in human CAL-27 cells assessed as downregulation of BcL-2 gene expression at 42 uM by qRT-PCR analysis; assay type: functional, cell-based; method in brief: as §4
CAL-27 [40] = experiment: Induction of apoptosis in human CAL-27 cells assessed as upregulation of Bax gene expression at 21 uM by qRT-PCR analysis; assay type: functional, cell-based
Method in brief: (§5)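 CAL27 cells were treated with test agents at different concentrations. Relative mRNA levels of vimentin, E-cad, Nanog, Oct-4, Bax and Bcl-2 were then quantified by qRT-PCR as apoptosis, EMT and stemness markers.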

CAL-27 [41] = experiment: Induction of apoptosis in human CAL-27 cells assessed as upregulation of Bax gene expression at 42 uM by qRT-PCR analysis; assay type: functional, cell-based; method in brief: as §5
CAL-27 [42] = experiment: Induction of apoptosis in human CAL-27 cells assessed as upregulation of E-cad gene expression at 21 uM by qRT-PCR analysis; assay type: functional, cell-based; method in brief: as §5
CAL-27 [43] = experiment: Induction of apoptosis in human CAL-27 cells assessed as upregulation of E-cad gene expression at 42 uM by qRT-PCR analysis; assay type: functional, cell-based; method in brief: as §5

In the case of `COc1cccc2c1C(=O)c1c(O)c3c(c(O)c1C2=O)C[C@@](O)(C(=O)CO)C[C@@H]3O[C@H]1C[C@H](N)[C@H](O)[C@H](C)O1` [DOXORUBICIN], the IC50 (HCT-15) is reported as 800 nM, the IC50 (CAL-27 [1]) is reported as 400 nM and the IC50 (SCC-9 [2]) is reported as 390 nM. It also gave an IC50 (A549) of 800 nM, an IC50 [3] of 800 nM and an Activity (CAL-27 [4]) of 59.7%. The Activity (CAL-27 [5]) was 4.2%, the Activity (CAL-27 [6]) was 34.3% and the Activity (SCC-9 [7]) was 29%. The Activity (SCC-9 [8]) was 16.31%, the Activity (SCC-9 [9]) was 55.6% and the Activity (CAL-27 [10]) was 16%. The Activity (CAL-27 [11]) was 0.7%, the Activity (CAL-27 [12]) was 58.9% and the Activity (CAL-27 [13]) was 24.4%. For the same compound, the Activity (SCC-9 [14]) was 7.1%, the Activity (SCC-9 [15]) was 0.3% and the Activity (SCC-9 [16]) was 41%. The Activity (SCC-9 [17]) was 51.5%.

With `COc1c(O)c(CN2CCN(S(=O)(=O)c3ccc(I)cc3)CC2)c2c(c1O)C1O[C@H](CO)[C@@H](O)[C@H](O)C1OC2=O` (stereo partly specified) the IC50 (HCT-15) was > 100000 nM, the IC50 (CAL-27 [1]) was 41600 nM and the IC50 (SCC-9 [2]) was > 100000 nM. For the same compound, the IC50 (A549) was > 100000 nM, the IC50 (MCF7) was > 100000 nM and the IC50 [3] was > 100000 nM. The Activity (CAL-27 [18]) was 83.3%, the Activity (CAL-27 [19]) was 83.7% and the Activity (CAL-27 [20]) was 3.5%. For the same compound, the Activity (CAL-27 [21]) was 1.9%, the Activity (CAL-27 [22]) was 12.6% and the Activity (CAL-27 [23]) was 11.5%. The Activity (CAL-27 [24]) was 97.1%, the Activity (CAL-27 [25]) was 1.1% and the Activity (CAL-27 [26]) was 0.7%. It also gave an Activity (CAL-27 [27]) of 1.1%, an Activity (CAL-27 [28]) of 94.6% and an Activity (CAL-27 [29]) of 1.7%. For the same compound, the Activity (CAL-27 [30]) was 1.7%, the Activity (CAL-27 [31]) was 2% and the Activity (CAL-27 [32]) was “Active”. For the same compound, the Activity (CAL-27 [33]) was “Active”, the Activity (CAL-27 [34]) was “Active” and the Activity (CAL-27 [35]) was “Active”. The Activity (CAL-27 [36]) was “Active”, the Activity (CAL-27 [37]) was “Active” and the Activity (CAL-27 [38]) was “Active”. The Activity (CAL-27 [39]) was “Active”, the Activity (CAL-27 [40]) was “Active” and the Activity (CAL-27 [41]) was “Active”. The Activity (CAL-27 [42]) was “Active” and the Activity (CAL-27 [43]) was “Active”.
